Assays:
[1] = Metabolic stability in human liver microsomes assessed as parent compound remaining at 5 uM in presence of NADPH regenerating system measured after 1 hr by LC/MS/MS method; format: ADME, Microsome
[2] = Selectivity index, ratio of IC50 for horseradish peroxidase to IC50 for Inhibition of human recombinant nSMase expressed in HEK293 cells; format: cell-based
Homo sapiens [3] = organism: Homo sapiens; test: Selectivity index, ratio of IC50 for alkaline phosphatase (unknown origin) to IC50 for Inhibition of human recombinant nSMase expressed in HEK293 cells; format: cell-based
[4] = Metabolic stability in mouse liver microsomes assessed as parent compound remaining at 5 uM in presence of NADPH regenerating system measured after 1 hr by LC/MS/MS method; format: ADME, Microsome
Homo sapiens [5] = organism: Homo sapiens; test: Selectivity index, ratio of IC50 for choline oxidase (unknown origin) to IC50 for Inhibition of human recombinant nSMase expressed in HEK293 cells; format: cell-based
[6] = Metabolic stability in mouse liver microsomes assessed as parent compound remaining in presence of UDPGA at 5 uM measured after 1 hr by LC/MS/MS method; format: ADME, Microsome
Procedure, shortened: (§1)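 Glucuronidation: compound in 50 mM Tris-HCl pH 7.5 with microsomes 0.5 mg/mL, 8 mM MgCl2, 25 μg/mL alamethicin, preincubated at 37 °C; started with UDPGA 2 mM final, triplicate; 60 min; quenched with cold acetonitrile plus internal standard; parent remaining by LC/MS/MS; cofactor-free controls.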

[7] = molecular target: T1, Sphingomyelin phosphodiesterase 3 (Homo sapiens, UniProt Q9NY59); test: Inhibition of human recombinant nSMase expressed in HEK293 cells using sphingomyelin as substrate by alkaline phosphatase, choline oxidase and horseradish peroxidase dependent H2O2 detection based fluorescence coupled assay
T1 sequence (Q9NY59 whole entry): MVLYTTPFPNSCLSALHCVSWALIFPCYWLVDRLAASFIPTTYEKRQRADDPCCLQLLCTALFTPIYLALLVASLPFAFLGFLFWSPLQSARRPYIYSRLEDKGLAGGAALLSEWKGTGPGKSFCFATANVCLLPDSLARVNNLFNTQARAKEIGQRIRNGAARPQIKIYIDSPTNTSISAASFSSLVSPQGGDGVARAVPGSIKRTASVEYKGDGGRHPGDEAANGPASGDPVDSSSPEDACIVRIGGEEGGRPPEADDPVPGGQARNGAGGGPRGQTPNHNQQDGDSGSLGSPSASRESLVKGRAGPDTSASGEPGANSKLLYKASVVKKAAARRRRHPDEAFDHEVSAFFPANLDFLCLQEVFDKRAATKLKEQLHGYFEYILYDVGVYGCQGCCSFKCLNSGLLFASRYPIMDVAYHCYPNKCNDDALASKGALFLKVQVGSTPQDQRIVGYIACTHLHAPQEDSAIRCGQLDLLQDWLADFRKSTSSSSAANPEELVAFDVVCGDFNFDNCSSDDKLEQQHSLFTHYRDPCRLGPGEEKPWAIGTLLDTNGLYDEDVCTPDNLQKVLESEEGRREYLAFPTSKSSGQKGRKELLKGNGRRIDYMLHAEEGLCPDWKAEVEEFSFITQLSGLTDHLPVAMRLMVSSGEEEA
Procedure, shortened: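 Fluorescence-based coupled assay with human recombinant nSMase2, alkaline phosphatase and choline oxidase; IC50 values are mean ± SD of at least three experiments.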

[8] = molecular target: T2, Sphingomyelin phosphodiesterase 3 (Rattus norvegicus, UniProt O35049); test: Inhibition of rat brain neutral sphingomyelinase pre-incubated for 30 mins before p-nitrophenyl/phosphorylcholine substrate addition by spectrophotometry
T2 sequence (O35049 whole entry): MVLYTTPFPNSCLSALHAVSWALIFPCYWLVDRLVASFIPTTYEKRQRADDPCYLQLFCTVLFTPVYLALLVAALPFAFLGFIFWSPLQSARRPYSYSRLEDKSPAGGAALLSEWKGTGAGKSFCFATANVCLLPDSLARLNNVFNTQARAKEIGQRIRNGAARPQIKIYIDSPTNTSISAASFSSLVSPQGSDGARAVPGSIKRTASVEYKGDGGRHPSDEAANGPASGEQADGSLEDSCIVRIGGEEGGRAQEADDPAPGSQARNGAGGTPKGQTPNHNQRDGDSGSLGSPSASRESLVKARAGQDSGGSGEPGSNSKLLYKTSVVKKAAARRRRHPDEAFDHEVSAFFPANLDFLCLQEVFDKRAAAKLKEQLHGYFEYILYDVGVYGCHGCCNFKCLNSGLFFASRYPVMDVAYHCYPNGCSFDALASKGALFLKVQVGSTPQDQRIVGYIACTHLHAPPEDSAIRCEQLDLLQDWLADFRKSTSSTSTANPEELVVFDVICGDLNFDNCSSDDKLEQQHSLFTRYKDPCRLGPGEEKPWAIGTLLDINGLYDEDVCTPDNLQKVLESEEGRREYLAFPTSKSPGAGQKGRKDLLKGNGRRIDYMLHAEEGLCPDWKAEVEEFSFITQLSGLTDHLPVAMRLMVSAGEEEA

[9] = Drug level in CD-1 mouse treated with at 10 mg/kg, po 4-(4,5-Diisopropyl-1H-imidazol-2-yl)-2,6-dimethoxyphenol hydrochloride assessed as compound formation measured after 2 hrs by UPLC and LC-MS/MS analysis; format: ADME, organism-based; conditions: in vivo
Procedure, shortened: (§2)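 Male CD-1 mice (25–30 g), single oral gavage 10 mg/kg in 5% DMSO, 5% polysorbate 80, 90% saline; 3 mice per time point, sacrificed at 0.5 and 2 h. Cardiac blood into heparin, plasma by centrifugation; brains flash frozen. Acetonitrile extraction with losartan internal standard; quantified by UPLC–LC-MS/MS against calibration curves in naïve plasma/brain matrix.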

[10] = Ratio of drug level in brain to plasma in CD-1 mouse at 10 mg/kg, po measured after 2 hrs by UPLC and LC-MS/MS analysis; format: ADME, organism-based; procedure, shortened: as §2
[11] = Metabolic stability in human liver microsomes assessed as parent compound remaining in presence of UDPGA at 5 uM measured after 1 hr by LC/MS/MS method; format: ADME, Microsome; procedure, shortened: as §1

SMILES | Stability [1] [%] | Stability [4] [%] | Stability [6] [%] | IC50 [7] [µM] | Drug uptake [9] | BPR [10] [%] | Stability [11] [%] | Ratio IC50 [2] | Ratio IC50 (Homo sapiens [3]) | Ratio IC50 (Homo sapiens [5]) | IC50 [8] [µM]
CC(C)Oc1cc(-c2nc(-c3ccccc3)c(-c3cccs3)[nH]2)cc(OC(C)C)c1O |  | 4 | > 95 | 0.04 |  |  |  | > 5 | > 5 | > 5 | 
COc1cc(C2=NCCN2)cc(OC)c1O |  |  |  | > 100 |  |  |  | > 5 | > 5 | > 5 | 
COc1cc(-c2nc(-c3cccs3)c(-c3cccs3)[nH]2)cc(OC)c1O |  |  |  |  |  |  |  | > 5 | > 5 | > 5 | 
O=C(/C=C\c1ccc(/C=C\C(=O)Nc2ccc(C3=NCCN3)cc2)cc1)Nc1ccc(C2=NCCN2)cc1 |  |  |  |  |  |  |  |  |  |  | 1
Oc1c(Cl)cc(-c2nc(-c3ccccc3)c(-c3cccs3)[nH]2)cc1Cl |  |  |  | > 100 |  |  |  | > 5 | > 5 | > 5 | 
Oc1ccc(-c2nc(-c3ccccc3)c(-c3cccs3)[nH]2)cc1 |  |  |  | 2.1 |  |  |  | < 5 | < 5 | < 5 | 
COc1cc(-c2nc(C(C)C)c(C(C)C)[nH]2)cc(OC)c1O[C@@H]1O[C@H](C(=O)O)[C@@H](O)[C@H](O)[C@H]1O |  |  |  |  | Active |  |  |  |  |  | 
Oc1ccccc1-c1nc(-c2ccccc2)c(-c2cccs2)[nH]1 |  |  |  | > 100 |  |  |  | > 5 | > 5 | > 5 | 
COc1cc(OC)cc(-c2nc(-c3ccccc3)c(-c3cccs3)[nH]2)c1 |  |  |  |  |  |  |  | > 5 | > 5 | > 5 | 
COc1cc(-c2ncc(-c3ccccc3)[nH]2)cc(OC)c1O |  |  |  |  |  |  |  | > 5 | > 5 | > 5 | 
CCCCc1[nH]c(-c2cc(OC)c(O)c(OC)c2)nc1C |  |  |  |  |  |  |  | > 5 | > 5 | > 5 | 
CC(C)(C)Oc1cc(-c2nc(-c3ccccc3)c(-c3cccs3)[nH]2)cc(OC(C)(C)C)c1O |  |  |  | 0.52 |  |  |  | > 5 | > 5 | > 5 | 
Oc1c(OCC(F)(F)F)cc(-c2nc(-c3ccccc3)c(-c3cccs3)[nH]2)cc1OCC(F)(F)F | 94 | > 95 |  | 0.07 |  |  |  | > 5 | > 5 | > 5 | 
Oc1cccc(-c2nc(-c3ccccc3)c(-c3cccs3)[nH]2)c1 |  |  |  | > 100 |  |  |  | > 5 | > 5 | > 5 | 
COc1cc(-c2ncc[nH]2)cc(OC)c1O |  |  |  | 0.42 |  |  |  | > 5 | > 5 | > 5 | 
COc1cc(-c2nccs2)cc(OC)c1O |  |  |  | 20 |  |  |  | < 5 | < 5 | < 5 | 
CCOc1cc(-c2nc(-c3ccccc3)c(-c3cccs3)[nH]2)cc(OCC)c1O |  | 35 |  | 0.01 |  |  |  | > 5 | > 5 | > 5 | 
COc1cc(-c2nc(-c3ccccc3)c(-c3cccs3)[nH]2)ccc1O |  |  |  |  |  |  |  | > 5 | > 5 | > 5 | 
Oc1c(OC2CCCC2)cc(-c2nc(-c3ccccc3)c(-c3cccs3)[nH]2)cc1OC1CCCC1 |  |  |  | 0.12 |  |  |  | > 5 | > 5 | > 5 | 
COc1cc(-c2ncc(C)[nH]2)cc(OC)c1O |  |  |  | 0.22 |  |  |  | < 5 | < 5 | < 5 | 
COc1cc(-c2nc3c([nH]2)CCCC3)cc(OC)c1O |  |  |  | 0.42 |  |  |  | < 5 | < 5 | < 5 | 

The next lines start with results.

Stability [1] [%] | Stability [4] [%] | Stability [6] [%] | IC50 [7] [µM] | Drug uptake [9] | BPR [10] [%] | Stability [11] [%] | SMILES | Ratio IC50 [2] | Ratio IC50 (Homo sapiens [3]) | Ratio IC50 (Homo sapiens [5]) | IC50 [8] [µM]
95 | 82 |  |  |  |  |  | COc1cc(-c2nc(C)c(-c3ccccc3)[nH]2)cc(OC)c1O | > 5 | > 5 | > 5 | 
 |  |  | > 100 |  |  |  | COc1cc(-c2nc(-c3ccccc3)c(-c3cccs3)[nH]2)cc(OC)c1OC | > 5 | > 5 | > 5 | 
73 | 95 |  | 0.02 |  |  |  | COc1cc(-c2nc(-c3cccs3)c(C)[nH]2)cc(OC)c1O | > 5 | > 5 | > 5 | 
75 | 73 |  |  |  |  |  | COc1ccc(-c2nc(-c3cc(OC)c(O)c(OC)c3)[nH]c2-c2ccc(OC)cc2)cc1 | > 5 | > 5 | > 5 | 
> 95 | 75 |  | 0.12 |  |  |  | CCc1nc(-c2cc(OC)c(O)c(OC)c2)[nH]c1CC | > 5 | > 5 | > 5 | 
 |  |  | 0.52 |  |  |  | COc1cc(-c2nc(C)c(C)[nH]2)cc(OC)c1O | < 5 | < 5 | < 5 | 
 |  |  | 0.13 |  |  |  | COc1cc(-c2nc(-c3ccc(C)cc3)c[nH]2)cc(OC)c1O | > 5 | > 5 | > 5 | 
> 95 | > 95 |  |  |  |  |  | COc1cc(-c2nc(-c3ccccc3)c(-c3ccccc3)[nH]2)cc(OC)c1O | > 5 | > 5 | > 5 | 
> 95 | > 95 |  | 0.07 |  |  |  | COc1cc(-c2nc(-c3ccc(C)cc3)c(-c3ccc(C)cc3)[nH]2)cc(OC)c1O | > 5 | > 5 | > 5 | 
 |  |  | 0.04 |  |  |  | COc1cc(-c2nc(-c3ccco3)c(-c3ccco3)[nH]2)cc(OC)c1O | > 5 | > 5 | > 5 | 
95 | 95 | 67 |  |  | 17 | 50 | COc1cc(-c2nc(-c3cccs3)c(-c3ccccc3)[nH]2)cc(OC)c1O |  |  |  | 
> 95 | 94 |  | 0.07 |  |  |  | COc1cc(-c2nc(-c3ccccc3)c(C(C)C)[nH]2)cc(OC)c1O | > 5 | > 5 | > 5 | 

Reference: ChEMBL document CHEMBL4385599, “Neutral sphingomyelinase 2 inhibitors based on the 4-(1H-imidazol-2-yl)-2,6-dialkoxyphenol scaffold” (Eur J Med Chem, 2019)
